According to paper PMC12257578 (Drug Development Research, 2025):
Read-outs that look alike come from different tables or passages of the source.

Tests used:
[1] = test system: Madin‐Darby bovine kidney (MDBK) cell line; assay: Animal cytotoxicity, CCK-8 assay in MDBK cells; format: cell-based; conditions: read-out: Cytotoxicity CC50 ± SD MDBK, 72 h
Method in brief: (§1)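 MDBK bovine kidney cells at 10 000 cells/mL were exposed to two-fold serial dilutions of test compound for 72 h at 37°C, 5% CO2, humidified. CCK-8 reagent was then added, followed by a further 4 h incubation. Absorbance was read and CC50 derived, reported as mean ± SD of three biological replicates.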

[2] = test system: T. congolense strain IL3000; assay: Antitrypanosomal Cell-TiterGlo assay, T. congolense; format: cell-based, Trypanosoma congolense; conditions: read-out: Antitrypomastigote activity IC50 ± SD
[3] = test system: Trypanosoma brucei brucei GUTat3.1; assay: Antitrypanosomal Cell-TiterGlo assay, T.b. brucei; format: cell-based; conditions: read-out: Antitrypomastigote activity IC50 ± SD
Method in brief: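 Blood-stage T. b. brucei GUTat3.1 at 2500 cells/mL was first screened at 0.25 and 25 µg/mL. […] Plates ran 72 h, then CellTiter-Glo was added, shaken 2 min and held 10 min at room temperature for lysis. IC50 came from bioluminescence, mean ± SD of three biological replicates.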

[4] = test system: T. brucei gambiense strain IL1922; assay: Antitrypanosomal Cell-TiterGlo assay, T.b. gambiense; format: cell-based, Trypanosoma brucei gambiense; conditions: read-out: Antitrypomastigote activity IC50 ± SD; Tbg IL1922, 72 h
[5] = test system: T. equiperdum strain IVM‐t1; assay: Antitrypanosomal Cell-TiterGlo assay, T. equiperdum; format: cell-based, Trypanosoma equiperdum; conditions: read-out: Antitrypomastigote activity IC50 ± SD
[6] = Animal cytotoxicity, CCK-8 assay in MDBK cells; format: cell-based, bovine; conditions: bovine
Method in brief: as §1

[7] = test system: Leishmania donovani strain 9515 promastigotes; assay: Antipromastigote resazurin assay, L. donovani; format: cell-based; conditions: read-out: Antipromastigote activity IC50
Method in brief: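 L. donovani strain 9515 (MHOM/IN/95/9515) promastigotes were kept at 26°C in supplemented M199 with 10% FBS, pH 7.3–7.4. Log-phase cells were seeded at 1.25 × 10^6 cells/mL with seven two-fold dilutions of test compound. […] After 48 h at 26°C, 0.01% resazurin in PBS was added for 24 h in the dark. IC50 came from absorbance.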

[8] = test system: Leishmania donovani strain 9515 intramacrophage amastigotes; assay: Intramacrophage antileishmanial assay; format: cell-based
[9] = General cytotoxicity, resazurin assay in Vero cells; format: cell-based; conditions: African green monkey
Method in brief: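 Vero cells at 60,000 cells/mL were pre-incubated 24 h, then treated with a two-fold dilution series starting from 100 μM test compound for 72 h. […] Emetine served as control.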

[10] = test system: L. major strain NIH S intramacrophage amastigotes; assay: Intramacrophage antileishmanial assay; format: cell-based; conditions: Leishmania major
[11] = test system: L. major strain NIH S promastigotes; assay: Antipromastigote resazurin assay, L. major; format: cell-based; conditions: Leishmania major, read-out: Antipromastigote activity IC50
[12] = test system: human colorectal adenocarcinoma (CaCO2) cells; conditions: ref Tshiluka et al. [2023]; Tshiluka et al. [2025]; cited from earlier work
[13] = 24 h, read-out: Static anti‐amastigote activity IC50
[14] = 72 h, read-out: Cidal anti‐amastigote activity IC50

Compound: N=C(N)c1ccc(N=NNc2ccc(C(=N)N)cc2)cc1 [Diminazene aceturate, diminazene aceturate]
- CC50 [1]: > 355000 nM
- IC50 ([2]; Tc IL3000, 72 h): 90 nM
- IC50 ([3]; Tbb GuTat3.1, 72 h): 68 nM
- IC50 [4]: 11 nM
- IC50 ([5]; Teq IVM‐t1, 72 h): 22 ± 2 nM

Compound: Cc1ccc(C(=O)Nc2ccc(S(=O)(=O)O)c3cc(S(=O)(=O)O)cc(S(=O)(=O)O)c23)cc1NC(=O)c1cccc(NC(=O)Nc2cccc(C(=O)Nc3cc(C(=O)Nc4ccc(S(=O)(=O)O)c5cc(S(=O)(=O)O)cc(S(=O)(=O)O)c45)ccc3C)c2)c1 [Suramin, suramin]
- CC50 at 72 h [6]: > 70000 nM
- IC50 ([3]; Trypanosoma brucei, 72 h): 70 ± 20 nM

Compound: C[C@@H]1[C@H](O)[C@@H](C)/C=C/C=C/C=C/C=C/C=C/C=C/C=C/[C@H](O[C@@H]2O[C@H](C)[C@@H](O)[C@H](N)[C@@H]2O)C[C@@H]2O[C@](O)(C[C@@H](O)C[C@@H](O)[C@H](O)CC[C@@H](O)C[C@@H](O)CC(=O)O[C@H]1C)C[C@H](O)[C@H]2C(=O)O [AMB, Amphotericin B]
- IC50 [7]: 20 ± 9 nM
- IC50 [8, 13]: 50 nM

Compound: CC[C@H]1CN2CCc3cc(OC)c(OC)cc3[C@@H]2C[C@@H]1C[C@H]1NCCc2cc(OC)c(OC)cc21 [Em, Emetine]
- CC50 at 72 h [9]: 80 ± 9 nM

Compound: CCC[C@H](NC(=O)CN1C(=O)SC(=Cc2ccc3c(c2)OCO3)C1=O)C(=O)OCC [Compound 8, Ethyl {2-[5-(benzo[d] [1,3]dioxol-5-ylmethylene)-2,4-dioxothiazolidin-3-yl]acetyl}norvalinate]
- IC50 [10, 13]: > 10000 nM
- IC50 [10, 14]: > 10000 nM
- IC50 [7]: 85860 ± 390 nM
- CC50 at 72 h [6]: 97100 ± 9300 nM
- IC50 ([2]; Trypanosoma congolense, 72 h): > 58000 nM
- IC50 [11]: > 100000 nM
- Toxicity on CaCO2 (Caco‐2) cells in words [12]: reduced cell viability
- IC50 ([3]; Trypanosoma brucei, 72 h): > 58000 nM
- IC50 ([5]; Trypanosoma equiperdum, 72 h): > 58000 nM
- IC50 [8, 13]: > 10000 nM
- IC50 [8, 14]: > 10000 nM
